How the values were obtained:
liver tissue slices [1] = assay: Formation of hydroxylated PCB 136 metabolites in liver tissue slices; format: in vitro ADME, Sprague-Dawley rats; details: for Metabolite formation, slices / Metabolite formation, medium: 2 h; for Metabolite as percent of ΣOH-PCB: slices plus medium
liver tissue slices [2] = assay: Enantioselective analysis; format: in vitro ADME, Sprague-Dawley rats; details: for Enantiomeric enrichment: liver slices from PB- and DEX-treated male and female rats incubated with racemic PCB 136
Procedure, shortened: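 Liver slices from PB- or DEX-pretreated rats, two per vial in 2 mL K-H buffer, were incubated with racemic test compound (final 5 μM, from DMSO) for 2 h at 37 °C under 5% CO2/95% air in a dynamic system. Triplicate incubations were run per animal. Hydroxylated metabolites were methylated; atropisomers were separated on Chirasil-Dex (5-OH) or Cyclosil-B (4-OH) columns. EF = Area E(2)/(Area E(1) + Area E(2)).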

ryanodine receptor (RyR) = details: enantioselective; ref Pessah et al., 2009; cited from earlier work
liver tissue slices [3] = assay: Liver slice viability; format: cell-based, Sprague-Dawley rats; details: 2 h
Procedure, shortened: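 Liver slices came from adult rats, either naive or pretreated with PB or DEX, taken 24 h after the last dose into cold Krebs-Henseleit buffer, pH 7.5. Two slices per vial in 2 mL buffer received test compound (final 5 μM) or DMSO, 2 h, 37 °C, 5 % CO2/95 % air. LDH in medium and homogenate gave % release = A1×D1/(A1×D1+A2×D2); viable was <30 %.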

CYP1A2 = assay: Hepatic P450 transcript levels; format: in vivo, Sprague-Dawley rats
[4] = Effect of inducer treatment on body and liver weights of rats; format: in vivo, Sprague-Dawley rats; details: i.p. inducer treatment
[5] = test system: hippocampal slice cultures; assay: LDH release in hippocampal slice cultures; format: cell-based, Sprague Dawley rats (PND4 pups); details: ethanol 200 mM, 14 d exposure
Procedure, shortened: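 Hippocampi from PND4 pups of timed-pregnant Sprague Dawley rats were cultured as slices. From 5 DIV, racemic test compound or vehicle (0.1 % DMSO) was added to 1 mL medium, renewed every 2 days for 14 days. LDH release was measured with a membrane-integrity fluorescence kit. Mean ± SEM, n = 2 wells per group.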

[6] = test system: hippocampal slice cultures; assay: Propidium iodide; format: cell-based, Sprague Dawley rats (PND4 pups); details: glutamate 20 mM, positive control, 3 d exposure
[7] = DEX-treated female rats, PCB 136 5 μM (10 nmol)
[8] = DEX-treated female rats, PCB 136 5 μM
[9] = DEX-treated male rats, PCB 136 5 μM (10 nmol)
[10] = DEX-treated male rats, PCB 136 5 μM
[11] = PB-treated female rats, PCB 136 5 μM (10 nmol)
[12] = PB-treated female rats, PCB 136 5 μM
[13] = PB-treated male rats, PCB 136 5 μM (10 nmol)
[14] = PB-treated male rats, PCB 136 5 μM (10 nmol), ND, not detected
[15] = PB-treated male rats, PCB 136 5 μM
[16] = naïve control (CTL) female rats, PCB 136 5 μM (10 nmol), ND, not detected
[17] = naïve control (CTL) female rats, PCB 136 5 μM, ND, not detected
[18] = naïve control (CTL) female rats
[19] = naïve control (CTL) male rats, PCB 136 5 μM (10 nmol), ND, not detected
[20] = naïve control (CTL) male rats, PCB 136 5 μM, ND, not detected

| SMILES | Metabolite formation, slices (liver tissue slices [1]; [7]) | Metabolite formation, slices (liver tissue slices [1]; [8]) | Metabolite as percent of ΣOH-PCB (liver tissue slices [1]; DEX-treated female rats) | Metabolite formation, slices (liver tissue slices [1]; [9]) | Metabolite formation, slices (liver tissue slices [1]; [10]) | Metabolite as percent of ΣOH-PCB (liver tissue slices [1]; DEX-treated male rats) | Metabolite formation, slices (liver tissue slices [1]; [11]) | Metabolite formation, slices (liver tissue slices [1]; [12]) | Metabolite as percent of ΣOH-PCB (liver tissue slices [1]; PB-treated female rats) | Metabolite formation, slices (liver tissue slices [1]; [13]) | Metabolite formation, slices (liver tissue slices [1]; [15]) | Metabolite as percent of ΣOH-PCB (liver tissue slices [1]; PB-treated male rats) | Enantiomeric enrichment (liver tissue slices [2]) | also measured |
| --- | --- | --- | --- | --- | --- | --- | --- | --- | --- | --- | --- | --- | --- | --- |
| Oc1c(O)c(Cl)c(-c2c(Cl)ccc(Cl)c2Cl)c(Cl)c1Cl [4,5-diOH-PCB 136, 2,2′,3,3′,6,6′-hexachlorobiphenyl-4,5-diol] | 3 ± 1 pmol | 0.1 ± 0.0 ng/mg protein | 1.3 ± 0.3% | 6 ± 2 pmol | 0.1 ± 0.0 ng/mg protein | 0.9 ± 0.3% | 6 ± 3 pmol | 0.1 ± 0.1 ng/mg protein | 1.0 ± 0.4% | 32 ± 15 pmol | 0.6 ± 0.3 ng/mg protein | 5.6 ± 3.6% |  | Metabolite formation, medium (liver tissue slices [1]; [14]): 24 ± 34 pmol; Metabolite level in tissue slices (liver tissue slices [1]; tissue slices from CTL rats): below the detection limit |
| Oc1cc(Cl)c(-c2c(Cl)ccc(Cl)c2Cl)c(Cl)c1Cl [4-OH-PCB 136, 2,2′,3,3′,6,6′-hexachlorobiphenyl-4-ol] | 24 ± 19 pmol | 0.5 ± 0.3 ng/mg protein | 7.7 ± 3.5% | 26 ± 5 pmol | 0.4 ± 0.1 ng/mg protein | 4.3 ± 0.7% | 30 ± 4 pmol | 0.7 ± 0.0 ng/mg protein | 5.8 ± 1.0% | 15 ± 5 pmol | 0.3 ± 0.1 ng/mg protein | 1.5 ± 0.2% |  | 4-OH-PCB 136 levels relative to 5-OH-PCB 136 levels (times higher) (liver tissue slices [1]; liver slices from female CTL rats): approximately 3 times; Metabolite formation, slices (liver tissue slices [1]; [16]): 33 ± 4 pmol; Metabolite formation, slices (liver tissue slices [1]; [17]): 0.7 ± 0.1 ng/mg protein; Metabolite as percent of ΣOH-PCB (liver tissue slices [1]; [18]): 75 ± 16%; Metabolite formation, slices (liver tissue slices [1]; [19]): 60 ± 30 pmol; Metabolite formation, slices (liver tissue slices [1]; [20]): 1.0 ± 0.5 ng/mg protein; Metabolite as percent of ΣOH-PCB (liver tissue slices [1]; naïve control (CTL) male rats): 57 ± 5% |
| Oc1cc(Cl)c(Cl)c(-c2c(Cl)ccc(Cl)c2Cl)c1Cl [5-OH-PCB 136, 2,2′,3,3′,6,6′-hexachlorobiphenyl-5-ol] | 240 ± 110 pmol | 4.9 ± 1.1 ng/mg protein | 91 ± 4% | 495 ± 95 pmol | 7.7 ± 1.2 ng/mg protein | 95 ± 1% | 490 ± 100 pmol | 11 ± 1.3 ng/mg protein | 93 ± 1% | 900 ± 220 pmol | 16.0 ± 2.0 ng/mg protein | 93 ± 4% |  | Enantiomeric fraction (EF) (liver tissue slices [2]; liver slices from PB- and DEX-treated male and female rats, racemic PCB 136 5 μM, 2 h, EF = Area E(2)/(Area E(1) + Area E(2)), range over groups): 0.69–0.74; Metabolite formation, medium (liver tissue slices [1]; DEX-treated male rats, PCB 136 5 μM (10 nmol), ND, not detected): 80 ± 37 pmol; Metabolite formation, medium (liver tissue slices [1]; [14]): 115 ± 22 pmol; Metabolite formation, slices (liver tissue slices [1]; [16]): 12 ± 10 pmol; Metabolite formation, slices (liver tissue slices [1]; [17]): 0.3 ± 0.2 ng/mg protein; Metabolite as percent of ΣOH-PCB (liver tissue slices [1]; [18]): 25 ± 16%; Metabolite formation, slices (liver tissue slices [1]; [19]): 50 ± 10 pmol; Metabolite formation, slices (liver tissue slices [1]; [20]): 0.7 ± 0.2 ng/mg protein; Metabolite as percent of ΣOH-PCB (liver tissue slices [1]; naïve control (CTL) male rats): 43 ± 5% |
| Clc1ccc(Cl)c(-c2c(Cl)ccc(Cl)c2Cl)c1Cl [(−)-PCB 136] |  |  |  |  |  |  |  |  |  |  |  |  | slightly enriched | Sensitization of RyR (ryanodine receptor (RyR)): active |
| C[C@@H]1C[C@H]2[C@@H]3CCC4=CC(=O)C=C[C@]4(C)[C@@]3(F)[C@@H](O)C[C@]2(C)[C@@]1(O)C(=O)CO [Dexamethasone (DEX), dexamethasone] |  |  |  |  |  |  |  |  |  |  |  |  |  | LDH release (liver tissue slices [3]; liver tissue slices from DEX pretreated female rats): 19.6 ± 10.4%; LDH release (liver tissue slices [3]; liver tissue slices from DEX pretreated male rats): 10.4 ± 3.6%; CYP1A2 transcript level vs CTL (CYP1A2; liver slices from female rats): not significantly changed; CYP1A2 transcript level vs CTL (CYP1A2; liver slices from male rats): not changed; Liver weight ([4]; female rats): 12.1 ± 0.2 g; Percent change in body weight ([4]; female rats): −12.0 ± 4.4 %; Liver weight ([4]; male rats): 16.8 ± 0.6 g; Percent change in body weight ([4]; male rats): −17.0 ± 0.7 % |
| Oc1cc(Cl)c(-c2c(Cl)ccc(Cl)c2Cl)c(Cl)c1Cl [E(1)-4-OH-PCB] |  |  |  |  |  |  |  |  |  |  |  |  | enriched |  |
| Oc1cc(Cl)c(Cl)c(-c2c(Cl)ccc(Cl)c2Cl)c1Cl [E(2)-5-OH-PCB] |  |  |  |  |  |  |  |  |  |  |  |  | enriched to a similar extent |  |
| CCO [ethanol, reference compound] |  |  |  |  |  |  |  |  |  |  |  |  |  | LDH release relative to vehicle controls [5]: significantly increased LDH release |
| N[C@@H](CCC(=O)O)C(=O)O [glutamate, reference compound] |  |  |  |  |  |  |  |  |  |  |  |  |  | PI uptake [6]: significantly increased PI uptake |
